Results from ChEMBL document CHEMBL4265871, “Novel alkylated azoles as potent antifungals” (Eur J Med Chem, 2017).
≈ marks a conversion by molar mass, not a printed value.

What was measured:
[1] = Selectivity index, ratio of […] for toxicity in human A549 cells to MIC50 for antifungal activity against Aspergillus nidulans ATCC 38163; assay type: cell-based; conditions: read-out: Selectivity Index
Nakaseomyces glabratus = experiment: Antifungal activity against Candida glabrata ATCC 2001 incubated for 48 hrs by modified CLSI M27-A3 protocol based method; assay type: functional; conditions: ATCC 2001, 48 h
[2] = Selectivity index, ratio of EC50 for toxicity in human A549 cells to MIC50 for antifungal activity against Candida albicans ATCC 64124; assay type: cell-based; conditions: read-out: Selectivity Index
Summary of the method: (§1)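 Selectivity index is the EC50 against the mammalian line (A549 or BEAS-2B) divided by the MIC against the given fungal strain.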

[3] = Hemolytic activity in mouse erythrocytes assessed as hemolysis level at 125 ug/ml incubated for 1 hr at 37 degC; assay type: ADME, cell-based, Erythrocyte; conditions: read-out: Activity
Summary of the method: (§2)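 Mouse erythrocytes incubated 1 h at 37 °C with test agents over 1.95 to 125 µg/mL. Percent lysis is read for each concentration.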

[4] = Toxicity in human A549 cells assessed as reduction in cell viability incubated for 24 hrs by resazurin dye based assay
Summary of the method: (§3)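 Toxicity tested in the nucleated lines A549 and BEAS-2B to give EC50 values. Selectivity index is EC50 against the mammalian line divided by the MIC against a given fungal strain.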

[5] = Selectivity index, ratio of EC50 for toxicity in human A549 cells to MIC50 for antifungal activity against ITC and FLC-resistant Candida albicans ATCC MYA-90819; assay type: cell-based; conditions: read-out: Selectivity Index; summary of the method: as §1
[6] = Hemolytic activity in mouse erythrocytes assessed as hemolysis level at 15.6 ug/ml incubated for 1 hr at 37 degC; assay type: ADME, cell-based, Erythrocyte; conditions: read-out: Activity; summary of the method: as §2
[7] = Selectivity index, ratio of EC50 for toxicity in human BEAS2B cells to MIC50 for antifungal activity against ITC and FLC-resistant Candida albicans ATCC MYA-90819; assay type: cell-based; conditions: BEAS-2B cells, read-out: Selectivity Index
Summary of the method: (§4)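 Ratio of the compound's EC50 against BEAS-2B cells to its MIC against the named C. albicans strain. […] For C. albicans strains other than ATCC 10231, trailing growth meant MIC-2 was taken, meaning 50% growth inhibition.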

[8] = Selectivity index, ratio of EC50 for toxicity in human BEAS2B cells to MIC50 for antifungal activity against ITC and FLC-susceptible Candida albicans ATCC MYA-2876; assay type: cell-based; conditions: BEAS-2B cells, read-out: Selectivity Index; summary of the method: as §4
Candida parapsilosis = experiment: Antifungal activity against Candida parapsilosis ATCC 22019 incubated for 48 hrs by modified CLSI M27-A3 protocol based method; assay type: functional; conditions: Lodderomyces parapsilosis, ATCC 22019, 48 h; read-out: MIC100
Summary of the method: (§5)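 For C. albicans ATCC 10231, C. krusei ATCC 6258 and C. parapsilosis ATCC 22019, MIC-0 was read, meaning complete growth inhibition. For azole controls, MIC-2 (50% growth inhibition) was reported instead. Caspofungin and voriconazole were tested here; other controls came from earlier work.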

Candida albicans [9] = experiment: Antifungal activity against ITC and FLC-resistant Candida albicans ATCC MYA-1003 incubated for 48 hrs by modified CLSI M27-A3 protocol based method; assay type: functional; conditions: ATCC MYA-1003, 48 h
Summary of the method: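 Because these Candida strains show trailing growth, MIC-2 was read, meaning 50% growth inhibition. Caspofungin and voriconazole were tested here; other controls came from earlier work.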

[10] = Selectivity index, ratio of EC50 for toxicity in human A549 cells to MIC50 for antifungal activity against Candida krusei ATCC 6258
[11] = Selectivity index, ratio of EC50 for toxicity in human BEAS2B cells to MIC50 for antifungal activity against Candida albicans ATCC 64124; assay type: cell-based; conditions: BEAS-2B cells, read-out: Selectivity Index; summary of the method: as §1
[12] = Selectivity index, ratio of EC50 for toxicity in human BEAS2B cells to MIC50 for antifungal activity against ITC and FLC-resistant Candida albicans ATCC 1237; assay type: cell-based; conditions: BEAS-2B cells, read-out: Selectivity Index; summary of the method: as §1
[13] = Hemolytic activity in mouse erythrocytes assessed as hemolysis level at 1.95 ug/ml incubated for 1 hr at 37 degC; assay type: ADME, cell-based, Erythrocyte; conditions: read-out: Activity; summary of the method: as §2
[14] = Selectivity index, ratio of EC50 for toxicity in human BEAS2B cells to MIC50 for antifungal activity against ITC and FLC-susceptible Candida albicans ATCC MYA-2310; assay type: cell-based; conditions: BEAS-2B cells, read-out: Selectivity Index; summary of the method: as §4
[15] = Selectivity index, ratio of […] for toxicity in human A549 cells to MIC50 for antifungal activity against Aspergillus terreus ATCC MYA-3633; assay type: cell-based; conditions: read-out: Selectivity Index
Aspergillus flavus = experiment: Antifungal activity against Aspergillus flavus ATCC MYA-3631 incubated for 48 hrs by CLSI M38-A2 protocol based method; assay type: functional; conditions: ATCC MYA-3631, 48 h, read-out: MIC100
in vitro = conditions: mouse, mouse erythrocytes
[16] = Selectivity index, ratio of […] for toxicity in human BEAS2B cells to MIC50 for antifungal activity against Aspergillus terreus ATCC MYA-3633; assay type: cell-based; conditions: BEAS-2B cells, read-out: Selectivity Index
[17] = Hemolytic activity in mouse erythrocytes assessed as hemolysis level at 7.8 ug/ml incubated for 1 hr at 37 degC; assay type: ADME, cell-based, Erythrocyte; conditions: read-out: Activity; summary of the method: as §2
[18] = Selectivity index, ratio of EC50 for toxicity in human BEAS2B cells to MIC50 for antifungal activity against Candida krusei ATCC 6258; conditions: BEAS-2B cells
Aspergillus nidulans = experiment: Antifungal activity against Aspergillus nidulans ATCC 38163 incubated for 48 hrs by CLSI M38-A2 protocol based method; assay type: functional; conditions: ATCC 38163, 48 h, read-out: MIC100
[19] = Selectivity index, ratio of EC50 for toxicity in human A549 cells to MIC50 for antifungal activity against ITC and FLC-resistant Candida albicans ATCC MYA-1003; assay type: cell-based; conditions: read-out: Selectivity Index; summary of the method: as §1
[20] = Selectivity index, ratio of […] for toxicity in human A549 cells to MIC50 for antifungal activity against Aspergillus flavus ATCC MYA-3631; assay type: cell-based; conditions: read-out: Selectivity Index
[21] = Selectivity index, ratio of EC50 for toxicity in human A549 cells to MIC50 for antifungal activity against ITC and FLC-susceptible Candida albicans ATCC MYA-2876; assay type: cell-based; conditions: read-out: Selectivity Index; summary of the method: as §1
Pichia kudriavzevii = experiment: Antifungal activity against Candida krusei ATCC 6258 incubated for 48 hrs by modified CLSI M27-A3 protocol based method; assay type: functional; conditions: ATCC 6258, 48 h, read-out: MIC100; summary of the method: as §5
[22] = Selectivity index, ratio of […] for toxicity in human BEAS2B cells to MIC50 for antifungal activity against Aspergillus nidulans ATCC 38163; assay type: cell-based; conditions: BEAS-2B cells, read-out: Selectivity Index
Candida albicans [23] = experiment: Antifungal activity against ITC and FLC-susceptible Candida albicans ATCC MYA-2310 incubated for 48 hrs by modified CLSI M27-A3 protocol based method; assay type: functional; conditions: ATCC MYA-2310, 48 h
Candida albicans [24] = experiment: Antifungal activity against ITC and FLC-resistant Candida albicans ATCC MYA-90819 incubated for 48 hrs by modified CLSI M27-A3 protocol based method; assay type: functional; conditions: ATCC MYA-90819, 48 h
[25] = Selectivity index, ratio of EC50 for toxicity in human A549 cells to MIC50 for antifungal activity against Candida glabrata ATCC 2001; assay type: cell-based; conditions: read-out: Selectivity Index; summary of the method: as §1
[26] = Toxicity in human BEAS2B cells assessed as reduction in cell viability incubated for 24 hrs by resazurin dye based assay; conditions: BEAS-2B cells; summary of the method: as §3

Compound | selectivity ratio [1] | MIC50 (Nakaseomyces glabratus) [µM] | selectivity ratio [2] | hemolysis at 1 h, 125 ug/ml [3] [%] | EC50 at 24 h [4] [µg/mL] | selectivity ratio [5] | hemolysis at 1 h, 15.6 ug/ml [6] [%] | selectivity ratio [7] | selectivity ratio [8] | MIC (Candida parapsilosis) [µM] | MIC50 (Candida albicans [9]) [µM] | selectivity ratio [10] | selectivity ratio [11] | selectivity ratio [12] | hemolysis at 1 h, 1.95 ug/ml [13] [%] | selectivity ratio [14] | selectivity ratio [15] | MIC (Aspergillus flavus) [µM] | hemolysis at 1 h, 62.5 ug/ml (in vitro) [%] | selectivity ratio [16] | also measured
CCCCCCC(O)(Cn1cncn1)c1ccccc1Cl (stereo not drawn) | 522 | 3.2 (≈ 0.985 µg/mL) | 1 | 92 | > 31.3 | 16 | 0 | 16 | 32 | 0.39 (≈ 0.12 µg/mL) | 25.3 (≈ 7.79 µg/mL) | 261 | 1 | 32 | 0 | 16 | 65 | 6.3 to 12.7 (≈ 1.94 to 3.91 µg/mL) | 81.7 | 65 | hemolysis at 1 h, 7.8 ug/ml [17]: 0%; selectivity ratio [18]: 261; MIC (Aspergillus nidulans): 0.19 µM (≈ 0.0585 µg/mL); selectivity ratio [19]: 4; selectivity ratio [20]: 8 to 16; selectivity ratio [21]: 32; MIC (Pichia kudriavzevii): 0.39 µM (≈ 0.12 µg/mL); selectivity ratio [22]: 522; MIC50 (Candida albicans [23]): 6.3 µM (≈ 1.94 µg/mL); MIC50 (Candida albicans [24]): 6.3 µM (≈ 1.94 µg/mL); selectivity ratio [25]: 32; EC50 at 24 h [26]: > 31.3 µg/mL
CCCCC(O)(Cn1cncn1)c1ccc(F)cc1F (stereo not drawn) | 16 | 112 (≈ 31.4 µg/mL) | 2 | 0 | > 31.3 | 2 | 0 | 2 | 5 | < 0.11 | 13.9 (≈ 3.91 µg/mL) | 522 | 2 | 2 | 0 | 1 | 2 | 55.5 (≈ 15.6 µg/mL) | 0 | 2 | hemolysis at 1 h, 7.8 ug/ml [17]: 0%; selectivity ratio [18]: 600; MIC (Aspergillus nidulans): 6.9 µM (≈ 1.94 µg/mL); selectivity ratio [19]: 8; selectivity ratio [20]: 2; selectivity ratio [21]: 4; MIC (Pichia kudriavzevii): 0.21 µM (≈ 0.0591 µg/mL); selectivity ratio [22]: 19; MIC50 (Candida albicans [23]): 112 µM (≈ 31.4 µg/mL); MIC50 (Candida albicans [24]): 55.5 µM (≈ 15.6 µg/mL); selectivity ratio [25]: 1; EC50 at 24 h [26]: 36 µg/mL (≈ 128 µM)
CCCCCCC(O)(Cn1cncn1)c1ccc(F)cc1F (stereo not drawn) | 73 | 12.6 (≈ 3.9 µg/mL) | 4 | 60.9 | 35 (≈ 113 µM) | 18 | 8.2 | 16 | 16 | < 0.1 | 6.3 (≈ 1.95 µg/mL) | 292 | 4 | 16 | 0 | 8 | 4 | 50.4 (≈ 15.6 µg/mL) | 26.3 | 4 | hemolysis at 1 h, 7.8 ug/ml [17]: 0%; selectivity ratio [18]: 261; MIC (Aspergillus nidulans): 1.6 µM (≈ 0.495 µg/mL); selectivity ratio [19]: 18; selectivity ratio [20]: 2; selectivity ratio [21]: 18; MIC (Pichia kudriavzevii): 0.39 µM (≈ 0.121 µg/mL); selectivity ratio [22]: 65; MIC50 (Candida albicans [23]): 12.6 µM (≈ 3.9 µg/mL); MIC50 (Candida albicans [24]): 6.3 µM (≈ 1.95 µg/mL); selectivity ratio [25]: 9; EC50 at 24 h [26]: > 31.3 µg/mL
CCCCCCC(O)(Cn1cncn1)c1ccccc1F (stereo not drawn) | 65 | 3.3 (≈ 0.962 µg/mL) | 1 | 85.6 | > 31.3 | 130 | 0 | 130 | 32 | 0.41 (≈ 0.119 µg/mL) | 13.4 (≈ 3.9 µg/mL) | 522 | 1 | 32 | 0 | 32 | 8 | 53.5 to 107 (≈ 15.6 to 31.3 µg/mL) | 28.8 | 8 | hemolysis at 1 h, 7.8 ug/ml [17]: 0%; selectivity ratio [18]: 522; MIC (Aspergillus nidulans): 1.6 µM (≈ 0.466 µg/mL); selectivity ratio [19]: 8; selectivity ratio [20]: 1 to 2; selectivity ratio [21]: 32; MIC (Pichia kudriavzevii): 0.21 µM (≈ 0.0612 µg/mL); selectivity ratio [22]: 65; MIC50 (Candida albicans [23]): 3.3 µM (≈ 0.962 µg/mL); MIC50 (Candida albicans [24]): 0.82 µM (≈ 0.239 µg/mL); selectivity ratio [25]: 32; EC50 at 24 h [26]: > 31.3 µg/mL
